# Results reported in publication PMC6587326 (Obesity Science & Practice, 2019).
# Columns and labels:
# [1] = Insulin absorption upon s.c. neck dosing in HFD and LFD rats; assay type: in vivo, Male Sprague Dawley rats; details: 12 nmol, HFD n = 22, LFD n = 10, p < 0.01
# Procedure, shortened: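 Rats aged 33–34 weeks, fed a high-fat (60% fat to 22 weeks, then 45%) or low-fat (10% fat) diet from weaning, received 12 nmol test insulin (20 μL) s.c. in the neck. Sublingual-vein blood was drawn at 5, 15 and 60 min, and plasma levels were measured by luminescent oxygen channelling immunoassay. Each rat was dosed five times; mean ± SEM.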
# [2] = assay type: in vivo, Male Sprague Dawley rats; details: anaesthetized rats, s.c. 20 μL insulin aspart/iomeprol 80/20; p < 0.001
# Procedure, shortened: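 Male rats on a high-fat diet (60% fat from weaning to 22 weeks, then 45%) or a low-fat diet (10% fat), aged 36–38 weeks, were isoflurane-anaesthetized. They received 20 μL test insulin mixed 80/20 with iomeprol s.c. in the neck or flank. μCT scans ran to 13 min (neck) or 17 min (flank). Tail blood was taken at 5 and 15 min and measured by luminescent oxygen channelling immunoassay. Three (neck) or four (flank) repeats per rat; mean ± SEM.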
substance,measurement,setting,value
insulin aspart,"area under the curve (AUC0–60 min), HFD compared with LFD group",[1],reduced
same,"mean insulin concentration at 5 and 15 min, flank compared with neck dosing",[2],significantly lower
